Source: ChEMBL document CHEMBL1221307, “Substituted 2H-isoquinolin-1-ones as potent Rho-kinase inhibitors: part 2, optimization for blood pressure reduction in spontaneously hypertensive rats” (Bioorg Med Chem Lett, 2010)

Assays:
Format in all cases: ADME, organism-based
[1] = AUC in rat at 10 mg/kg, po; set-up: dose 10 mg/kg, route oral; settings: plasma
How it was run: (§1)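 Rats given 0.5 mg/kg iv and 10 mg/kg po. The iv plasma values are the mean from three rats; the po plasma values come from a single rat.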

[2] = AUC in rat at 0.5 mg/kg, iv; set-up: dose 0.5 mg/kg, route intravenous; settings: plasma; how it was run: as §1
[3] = Oral bioavailability in rat at 10 mg/kg; settings: in vivo; how it was run: as §1

AUC [1] | AUC [2] | bioavailability [3] | SMILES
1780 ng·h/mL | 127 ng·h/mL | 70% | CN1CCC(C(=O)Nc2cc3cc[nH]c(=O)c3cc2Cl)CC1
141 ng·h/mL | 161 ng·h/mL | 4.4% | O=C(Nc1cc2cc[nH]c(=O)c2cc1Cl)C1CCNCC1
338 ng·h/mL | 119 ng·h/mL | 20% | N[C@H]1CC[C@@H](C(=O)Nc2cc3cc[nH]c(=O)c3cc2Cl)CC1
